The entries come from a sample that favours hits as a whole.
T cruzi inh: inhibitors of intracellular T. cruzi growth, primary screen, luminescence, NIH3T3 host cells. T. cruzi beta-gal in NIH3T3, 90 h. inhibition, % (no concentration beside the values). 300,000 tested, 1.4% active. AID 1885, 2009;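 active means mean inhibition across valid replicates above about 55%, limit read from the data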;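 further: signal also drops with host cell toxicity which is not excluded here; 0% = plate median of DMSO wells and 100% = zero luminescence signal; higher percent means less beta-gal luminescence so fewer parasites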
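System: Mouse NIH/3T3 fibroblasts infected with β-gal-expressing T. cruzi Tulahuen C4 | Quantity: NIH/3T3 cells, 5,000 per well | Reagent: 5000 reporter trypomastigotes per well | Dosing: Compound pinned at 50 nL/well, DMSO | Schedule: 3 h host attachment, then at least 90 h co-culture | Detection: GalScreen luminescence, 60 min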
Lmaj promast: Leishmania major promastigote growth inhibition, primary screen. Leishmania major promastigotes, resazurin fluorescence viability. inhibition, % at 10 µM. 200,000 tested, 9% active. AID 1063, 2008; in the data active means inhibition above about 50%;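 further: promastigotes grown with compound for 44 hours at 28 °C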
HSF1 activator: HSF-1 activators, primary screen, NIH3T3-HGL cells, MG132 stress, luminescence, single point; AID 504408, 2011; 300,000 tested, 1.7% active; activation, % at 9 µM; NIH3T3-HGL HSF-1 luciferase reporter, 8 h; 100% = twice DMSO control signal;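 active means mean replicate activation of at least 50% with a set share of replicates each reaching 50%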;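 further: 0% = median of the neutral control wells and 100% = twice that signal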
HSF1 inhib: HSF1 inhibitors in luciferase reporter cells, primary screen, cell-based, NIH3T3, luminescence | NIH3T3-HGL HSE-luciferase, MG132-induced, luminescence 8 h; stronger effect = lower value | activity change, negative = inhibition, % at 7.5 µM (by protocol) | AID 2098, 2009 | 300,000 tested, 0.77% active;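 active means more than half of replicate wells show activity change below -50%, luminescence cut by over half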;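 further: luciferase reports HSF-1 transcriptional activity via heat shock element; 0% = median of DMSO wells and -100% = zero luminescence signal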
Hsp70 act: Hsp70 transcriptional activators, primary screen, cell-based, HeLa, Hsp70 promoter luciferase, luminescence, 10 µM; HeLa Hsp70 promoter luciferase reporter; scaled: vehicle 0, proteasome-inhibitor control 100%; activation, % at 10 µM; 200,000 tested, 0.04% active;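 active means activation above the mean across all tested compounds plus 3 SD, cutoff set per campaign, cut at about 5.5% in these data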;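 further: 100% = MG132 at 30 µM as the positive control and 0% = DMSO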
* marks the source's active call; other numbers are inactive results; nt = no result shown.

SMILES	T cruzi inh	Lmaj promast	HSF1 activator	HSF1 inhib	Hsp70 act
O=C(CN1C(=O)CN=C(c2ccccc2Cl)c2cc(Cl)ccc21)NCc1ccco1	9	97*	-1	5	0
O=C1NC(=O)C2(Cc3ccccc3N3CCCC32)C(=O)N1c1cccc(Cl)c1 (stereo unspecified)	-1	-5	31	4	0
Cc1cc(C(=O)N=Nc2c(O)n(C)c3ccccc23)c(C)o1	30	69*	80*	31	0
O=[N+]([O-])c1cc(F)c(N2CCCC2)cc1Br	-21	-9	-10	-2	0
Cc1cccc(CNCCc2ccccc2)n1	-23	69*	13	5	0
CN1CCN(Cc2nc3ccccc3n2C)CC1	36	-8	17	-1	0
O=C(COc1ccc(Br)cc1)N1CCN(Cc2ccncc2)CC1	nt	1	nt	nt	-1
CC1CCC(C(C)C)C(OP(N)(=O)c2ccccc2)C1 (stereo unspecified)	-26	-1	-4	2	0
CC(C(=O)Nc1ccc(Br)cc1C(=O)c1ccccc1)N1CCCCC1 (stereo unspecified)	0	100*	4	2	0
Cc1ccc(C2(O)CC(C)N(C)CC2C)cc1 (stereo unspecified)	-10	88*	6	-3	0
COc1ccc(CCNCc2ccncc2)cc1OC	-9	51*	0	-11	0
Cc1nn(Cc2ccccc2)c(Cl)c1C(=O)OCC(=O)NCC1CCCO1 (stereo unspecified)	4	-3	0	3	0
CC(C)(C)NC(=O)NC(=O)CN1CC=C(c2ccccc2)CC1	-2	-3	61*	12	0
CC1CN=C(Nc2ccccc2)S1 (stereo unspecified)	-19	4	52*	8	0
O=C(Cc1ccccc1)N1CCN(C2CCCC2)CC1	-2	-1	-47	-37	0
c1ccc2sc(C3CCNCC3)nc2c1	64*	nt	24	-9	nt
O=C1NC(=O)C(CCc2ccncc2)(C2CCCCC2)C(=O)N1	nt	-2	43	14	0
O=[N+]([O-])c1cc(F)c(N2CCCCC2)cc1Br	1	nt	-6	-2	nt
O=C(CN1CC=C(c2ccccc2)CC1)NC(=O)NC1CCCCC1	nt	-3	nt	nt	0
COc1ccc2nc(/N=C/c3c(O)n(-c4cccc(Cl)c4)c(=O)[nH]c3=O)sc2c1	-11	-5	0	5	0
Cc1ccsc1C(=O)C1CCCN(Cc2cnc(N(C)C)s2)C1 (stereo unspecified)	59*	-3	nt	nt	0
Fc1ccccc1CNC1CN2CCC1CC2 (stereo unspecified)	-8	-6	2	-4	0
O=C(N/N=C/c1c(O)n(CCc2ccccc2)c(=O)[nH]c1=O)c1ccccc1	-5	nt	45	23	nt
CC(=O)O[C@@]12CO[C@@H]1C[C@@H](O)[C@@]1(C)C(=O)[C@H](O)C3=C(C)[C@@H](OC(=O)[C@H](O)[C@@H](NC(=O)c4ccccc4)c4ccccc4)C[C@@](O)([C@@H](OC(=O)c4ccccc4)C12)C3(C)C (stereo partly specified)	71*	nt	-26	-13	nt
CCOc1ccccc1CNCCc1ccc2c(c1)OCO2	15	nt	3	-2	nt
SMILES	T cruzi inh	Lmaj promast	HSF1 activator	HSF1 inhib	Hsp70 act
O=C(CCc1nnc2ccc(NCc3ccccc3)nn12)N1CCC2(CC1)OCCO2	4	nt	-4	-9	nt
C[n+]1c(-c2ccccc2)cc(-c2ccc(Cl)cc2)cc1-c1ccccc1	51	99*	16	-6	0
S=C=Nc1ccccn1	-17	-4	-17	-5	0
Cc1ccsc1C(=O)C1CCCN(Cc2sc(N(C)C)nc2Cl)C1 (stereo unspecified)	47	-4	22	7	0
CC1CCC(NCCc2ccc3c(c2)OCO3)CC1 (stereo unspecified)	31	93*	-20	-6	0
CCOc1ccc(CNCCc2ccc3c(c2)OCO3)cc1	67*	nt	-4	-1	nt
CSc1ncc(CN2CCCC(C(=O)c3cccc(Cl)c3)C2)cn1 (stereo unspecified)	30	82*	9	10	0
Cn1ncnc2c(=O)n(C)c(=O)nc1-2	63*	nt	-95	-95*	nt
CCCC[n+]1cc(=N)o[n-]1	-8	nt	-12	3	nt
CN1CCN(c2cc(N3CCCC3)c([N+](=O)[O-])cc2F)CC1	33	99*	-3	-1	0
Cc1ccsc1C(=O)C1CCCN(Cc2cnc(N3CCOCC3)s2)C1 (stereo unspecified)	60*	9	3	-8	0
COc1ccc(CN2CCCC(C(=O)c3cccc(Cl)c3)C2)cc1 (stereo unspecified)	41	nt	17	14	nt
Nc1c(C(=O)NCCN2CCOCC2)c2nc3ccccc3nc2n1Cc1ccco1	nt	18	1	11	0
O=C(COc1ccc2ccccc2c1)N1CCN(C2CCN(Cc3ccccc3)CC2)CC1	52	92*	-13	-13	0
COc1cc(C2SCC(=O)Nc3c2c(C)nn3-c2ccccc2)cc(OC)c1OC (stereo unspecified)	6	91*	1	-8	0
COc1ccc(CCC(C)NCCc2ccccc2)cc1 (stereo unspecified)	47	89*	8	0	1
CCN(CC)C(=O)c1ccc2c(c1)C1C=CCC1C(C(=O)O)N2 (stereo unspecified)	-7	nt	-10	-8	nt
Oc1ccc(/C=N/NP(=S)(c2ccccc2)c2ccccc2)cc1	-1	90*	16	-7	0
CCCCCSc1cc(OC)c(CCN(C)C)cc1OC	49	100*	5	2	0
CCc1ccccc1NC(=O)N1C[C@H]2C[C@@H](C1)c1cccc(=O)n1C2	14	nt	26	1	nt

Screening data from PubChem BioAssay.
